What was measured:
SK-BR-3 [1] = test: Cell cycle arrest in human SK-BR-3 cells assessed as accumulation at S phase at 0.10 uM after 3 hrs using propidium iodide staining by FACS analysis; format: functional
How it was run: (§1)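 SKBR-3 cells in RPMI1640 with 10% heat-inactivated FBS at 37 °C and 5% CO₂ were treated for the stated times. Cells were fixed overnight in 70% EtOH at −20 °C, then stained with propidium iodide buffer (38 mM sodium citrate pH 7.5, 69 µM PI, 120 µg/mL RNase A) for 15 min at room temperature in the dark. Up to 1×10⁴ gated cells were analyzed by flow cytometry, giving percent distribution per phase.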

SK-BR-3 [2] = test: Cell cycle arrest in human SK-BR-3 cells assessed as accumulation at G1 phase at 0.10 uM after 3 hrs using propidium iodide staining by FACS analysis; format: functional; how it was run: as §1
SK-BR-3 [3] = test: Cell cycle arrest in human SK-BR-3 cells assessed as accumulation at Sub-G1 phase at 0.10 uM after 6 hrs using propidium iodide staining by FACS analysis; format: functional
SK-BR-3 [4] = test: Cell cycle arrest in human SK-BR-3 cells assessed as accumulation at G2/M phase at 0.10 uM after 6 hrs using propidium iodide staining by FACS analysis; format: functional; how it was run: as §1
SK-BR-3 [5] = test: Cell cycle arrest in human SK-BR-3 cells assessed as accumulation at G1 phase at 0.10 uM after 12 hrs using propidium iodide staining by FACS analysis; format: functional; how it was run: as §1
SK-BR-3 [6] = test: Cell cycle arrest in human SK-BR-3 cells assessed as accumulation at Sub-G1 phase at 0.50 uM after 12 hrs using propidium iodide staining by FACS analysis; format: functional
SK-BR-3 [7] = test: Cell cycle arrest in human SK-BR-3 cells assessed as accumulation at G2/M phase at 5 uM after 12 hrs using propidium iodide staining by FACS analysis; format: functional; how it was run: as §1
SK-BR-3 [8] = test: Cell cycle arrest in human SK-BR-3 cells assessed as accumulation at Sub-G1 phase at 0.25 uM after 18 hrs using propidium iodide staining by FACS analysis; format: functional
SK-BR-3 [9] = test: Cell cycle arrest in human SK-BR-3 cells assessed as accumulation at G1 phase at 0.25 uM after 18 hrs using propidium iodide staining by FACS analysis; format: functional; how it was run: as §1
SK-BR-3 [10] = test: Cell cycle arrest in human SK-BR-3 cells assessed as accumulation at S phase at 0.25 uM after 18 hrs using propidium iodide staining by FACS analysis; format: functional
SK-BR-3 [11] = test: Cell cycle arrest in human SK-BR-3 cells assessed as accumulation at G2/M phase at 0.25 uM after 18 hrs using propidium iodide staining by FACS analysis; format: functional; how it was run: as §1
SK-BR-3 [12] = test: Cell cycle arrest in human SK-BR-3 cells assessed as accumulation at G1 phase at 0.25 uM after 24 hrs using propidium iodide staining by FACS analysis; format: functional; how it was run: as §1
SK-BR-3 [13] = test: Cell cycle arrest in human SK-BR-3 cells assessed as accumulation at G2/M phase at 0.25 uM after 24 hrs using propidium iodide staining by FACS analysis; format: functional; how it was run: as §1
SK-BR-3 [14] = test: Cell cycle arrest in human SK-BR-3 cells assessed as accumulation at G1 phase at 0.50 uM after 24 hrs using propidium iodide staining by FACS analysis; format: functional; how it was run: as §1
HOP-92 = test: Growth inhibition of human HOP92 cells after 48 hrs by SRB assay; format: functional
COLO 205 = test: Growth inhibition of human COLO205 cells after 48 hrs by SRB assay; format: functional
LOX IMVI = test: Growth inhibition of human LOXIMVI cells after 48 hrs by SRB assay; format: functional
OVCAR-5 = test: Growth inhibition of human OVCAR5 cells after 48 hrs by SRB assay; format: functional
OVCAR-8 = test: Growth inhibition of human OVCAR8 cells after 48 hrs by SRB assay; format: functional
NCI/ADR-RES = test: Growth inhibition of human NCI/ADR-RES cells after 48 hrs by SRB assay; format: functional
786-0 = test: Growth inhibition of human 786-0 cells after 48 hrs by SRB assay; format: functional
A498 = test: Growth inhibition of human A498 cells after 48 hrs by SRB assay; format: functional
TK-10 = test: Growth inhibition of human TK10 cells after 48 hrs by SRB assay; format: functional
DU-145 = test: Growth inhibition of human DU145 cells after 48 hrs by SRB assay; format: functional
[15] = Apparent oral clearance in Sprague-Dawley rat at 20 mg/kg, ip; format: ADME, organism-based; design: dose 20 mg/kg; settings: in vivo
How it was run: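 Male Sprague–Dawley rats (300–350 g), n=3, fasted overnight with water available, given a single 20 mg/kg i.p. dose in PBS with 0.1% Tween80 and 20% DMSO. Blood drawn into heparinized tubes at 0, 0.25, 0.5, 1, 2, 4, 8 and 24 h. Plasma measured by LC-MS/MS against an internal standard. Parameters from non-compartmental analysis.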

SK-BR-3 [16] = test: Cell cycle arrest in human SK-BR-3 cells assessed as accumulation at G2/M phase at 5 uM after 3 hrs using propidium iodide staining by FACS analysis; format: functional; how it was run: as §1
SK-BR-3 [17] = test: Cell cycle arrest in human SK-BR-3 cells assessed as accumulation at Sub-G1 phase at 5 uM after 3 hrs using propidium iodide staining by FACS analysis; format: functional
SK-BR-3 [18] = test: Cell cycle arrest in human SK-BR-3 cells assessed as accumulation at G2/M phase at 0.50 uM after 3 hrs using propidium iodide staining by FACS analysis; format: functional; how it was run: as §1
SK-BR-3 [19] = test: Cell cycle arrest in human SK-BR-3 cells assessed as accumulation at G1 phase at 0.50 uM after 3 hrs using propidium iodide staining by FACS analysis; format: functional; how it was run: as §1
SK-BR-3 [20] = test: Cell cycle arrest in human SK-BR-3 cells assessed as accumulation at G1 phase at 0.25 uM after 3 hrs using propidium iodide staining by FACS analysis; format: functional; how it was run: as §1
[21] = read-out: LC50 (the source's name)

Cc1ccc(C)c(COc2cc(NC(=O)c3ccc4c(c3)OCO4)ccc2N(C)S(C)(=O)=O)c1 showed an Activity (SK-BR-3 [1]) of 17.2%, an Activity (SK-BR-3 [2]) of 70.84% and an Activity (SK-BR-3 [3]) of 3.6%. It also gave an Activity (SK-BR-3 [4]) of 9.07%, an Activity (SK-BR-3 [5]) of 73.14% and an Activity (SK-BR-3 [6]) of 6.36%. For the same compound, the Activity (SK-BR-3 [7]) was 20.54%, the Activity (SK-BR-3 [8]) was 8.89% and the Activity (SK-BR-3 [9]) was 73.42%. The Activity (SK-BR-3 [10]) was 6.81%, the Activity (SK-BR-3 [11]) was 10.57% and the Activity (SK-BR-3 [12]) was 41.27%. The Activity (SK-BR-3 [13]) was 22.53%, the Activity (SK-BR-3 [14]) was 31.77% and the “growth inhibition (GI)” value (HOP-92) was “Dose-dependent effect”. For the same compound, the GI50 (HOP-92; HOP-92, 48 h) was 3220 nM, the TGI (HOP-92; HOP-92, 48 h) was > 100000 nM and the CC50 (HOP-92; HOP-92, 48 h, read-out: LC50 (the source's name)) was > 100000 nM. The “growth inhibition (GI)” value (COLO 205) was “Dose-dependent effect”, the GI50 (COLO 205; COLO 205, 48 h) was 318 nM and the TGI (COLO 205; COLO 205, 48 h) was 1070 nM. For the same compound, the CC50 (COLO 205; COLO 205, 48 h, read-out: LC50 (the source's name)) was > 100000 nM, the GI50 (LOX IMVI) was 66.6 nM and the TGI (LOX IMVI) was > 100000 nM. The “growth inhibition (GI)” value (LOX IMVI) was “Dose-dependent effect”, the CC50 (LOX IMVI; [21]) was > 100000 nM and the “growth inhibition (GI)” value (OVCAR-5) was “Dose-dependent effect”. For the same compound, the GI50 (OVCAR-5; OVCAR-5, 48 h) was 538 nM, the TGI (OVCAR-5; OVCAR-5, 48 h) was > 100000 nM and the “growth inhibition (GI)” value (OVCAR-8) was “Dose-dependent effect”. The GI50 (OVCAR-8; OVCAR-8, 48 h) was 265 nM, the TGI (OVCAR-8; OVCAR-8, 48 h) was > 100000 nM and the CC50 (OVCAR-8; OVCAR-8, 48 h, read-out: LC50 (the source's name)) was > 100000 nM. For the same compound, the GI50 (NCI/ADR-RES) was 56.2 nM, the TGI (NCI/ADR-RES) was 407 nM and the “growth inhibition (GI)” value (NCI/ADR-RES) was “Dose-dependent effect”. For the same compound, the CC50 (NCI/ADR-RES; [21]) was > 100000 nM, the “growth inhibition (GI)” value (786-0) was “Dose-dependent effect” and the GI50 (786-0; 786-0, 48 h) was 191 nM. The TGI (786-0; 786-0, 48 h) was 1110 nM, the CC50 (786-0; 786-0, 48 h, read-out: LC50 (the source's name)) was > 100000 nM and the “growth inhibition (GI)” value (A498) was “Dose-dependent effect”. For the same compound, the TGI (A498; A498, 48 h) was 853 nM, the CC50 (A498; A498, 48 h, read-out: LC50 (the source's name)) was > 100000 nM and the “growth inhibition (GI)” value (TK-10) was “Dose-dependent effect”. For the same compound, the GI50 (TK-10; TK-10, 48 h) was 354 nM, the TGI (TK-10; TK-10, 48 h) was > 100000 nM and the CC50 (TK-10; TK-10, 48 h, read-out: LC50 (the source's name)) was > 100000 nM. The “growth inhibition (GI)” value (DU-145) was “Dose-dependent effect”, the GI50 (DU-145; DU-145, 48 h) was 159 nM and the TGI (DU-145; DU-145, 48 h) was 457 nM. For the same compound, the CC50 (DU-145; DU-145, 48 h, read-out: LC50 (the source's name)) was > 100000 nM, the CL/F [15] was 8 mL/min and the Activity (SK-BR-3 [16]) was 11.57%. The Activity (SK-BR-3 [17]) was 2.81%, the Activity (SK-BR-3 [18]) was 11.54% and the Activity (SK-BR-3 [19]) was 67.14%. It also gave an Activity (SK-BR-3 [20]) of 69.63%.

From ChEMBL document CHEMBL1932938, “From COX-2 inhibitor nimesulide to potent anti-cancer agent: synthesis, in vitro, in vivo and pharmacokinetic evaluation” (Eur J Med Chem, 2012)
